The IC50 is the concentration that inhibits the measured activity by half.

The record followed here is ChEMBL document CHEMBL4145632, “Selective Irreversible Inhibitors of the Wnt-Deacylating Enzyme NOTUM Developed by Activity-Based Protein Profiling” (ACS Med Chem Lett, 2018).

Holding throughout (format): cell-based
Data set [1] addresses T1, Palmitoleoyl-protein carboxylesterase NOTUM (Homo sapiens, UniProt Q6P988).
T1 sequence (Q6P988 whole entry): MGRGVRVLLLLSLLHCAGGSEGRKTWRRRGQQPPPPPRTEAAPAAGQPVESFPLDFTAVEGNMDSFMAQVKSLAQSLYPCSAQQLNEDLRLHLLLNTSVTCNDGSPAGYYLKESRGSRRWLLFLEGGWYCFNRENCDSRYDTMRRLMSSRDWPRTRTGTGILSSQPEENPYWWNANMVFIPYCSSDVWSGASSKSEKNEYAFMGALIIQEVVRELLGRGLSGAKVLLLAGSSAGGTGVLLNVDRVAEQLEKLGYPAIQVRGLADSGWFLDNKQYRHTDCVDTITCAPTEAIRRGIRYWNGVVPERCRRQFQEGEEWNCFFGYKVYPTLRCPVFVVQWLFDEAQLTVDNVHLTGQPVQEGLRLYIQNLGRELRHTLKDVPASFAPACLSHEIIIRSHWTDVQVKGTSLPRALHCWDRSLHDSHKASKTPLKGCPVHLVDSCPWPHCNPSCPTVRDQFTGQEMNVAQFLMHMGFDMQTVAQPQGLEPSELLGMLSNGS
Put plainly: Inhibition of rhodamine-tagged FP probe binding to NOTUM in human SW620 cells conditioned medium at 0.01 to 1 uM pretreated for 30 mins followed by rhodamine-tagged FP probe addition and measured after 30 mins by SDS-PAGE fluorescence analysis. As to conditions: 0.5 h.

Data set [2] deals with T1, Palmitoleoyl-protein carboxylesterase NOTUM. Put plainly: Inhibition of NOTUM in human SW620 cells conditioned medium at 0.01 to 1 uM measured after 30 mins by rhodamine-azide reporter tagged based SDS-PAGE fluorescence analysis. As to conditions: 0.5 h. The essentials: (§1)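 Alkyne probe analogue was added to SW620 conditioned medium or cellular lysate for 30 min at 37 °C. Samples were clicked to a rhodamine-azide tag by copper-mediated azide–alkyne cycloaddition, then read by SDS-PAGE and in-gel fluorescence.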

The target in data set [3] is T2, Monoacylglycerol lipase ABHD6 (Homo sapiens) (UniProt Q9BV23).
T2 sequence (whole entry): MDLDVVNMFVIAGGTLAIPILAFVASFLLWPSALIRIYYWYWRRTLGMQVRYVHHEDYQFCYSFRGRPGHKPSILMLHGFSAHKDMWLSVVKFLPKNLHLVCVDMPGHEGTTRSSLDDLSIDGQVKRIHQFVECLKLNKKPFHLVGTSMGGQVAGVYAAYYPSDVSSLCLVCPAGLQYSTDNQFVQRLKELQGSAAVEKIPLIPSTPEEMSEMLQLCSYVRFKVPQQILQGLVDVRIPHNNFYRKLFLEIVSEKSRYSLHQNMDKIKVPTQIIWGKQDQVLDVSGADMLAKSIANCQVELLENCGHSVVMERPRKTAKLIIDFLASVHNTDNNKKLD
Kind of data set: Inhibition of rhodamine-tagged FP probe binding to ABHD6 in human SW620 cells at 0.1 uM pretreated for 30 mins followed by rhodamine-tagged FP probe addition and measured after 30 mins by SDS-PAGE fluorescence analysis.

Data set [4] addresses T2, Monoacylglycerol lipase ABHD6 (Homo sapiens). Kind of data set: Inhibition of ABHD6 in human SW620 cells at 0.1 uM after 30 mins by rhodamine-azide reporter tagged based SDS-PAGE fluorescence analysis. The essentials: as §1
Data set [5] deals with T3, Palmitoyl-protein thioesterase 1 (Homo sapiens) (UniProt P50897).
T3 sequence (whole entry): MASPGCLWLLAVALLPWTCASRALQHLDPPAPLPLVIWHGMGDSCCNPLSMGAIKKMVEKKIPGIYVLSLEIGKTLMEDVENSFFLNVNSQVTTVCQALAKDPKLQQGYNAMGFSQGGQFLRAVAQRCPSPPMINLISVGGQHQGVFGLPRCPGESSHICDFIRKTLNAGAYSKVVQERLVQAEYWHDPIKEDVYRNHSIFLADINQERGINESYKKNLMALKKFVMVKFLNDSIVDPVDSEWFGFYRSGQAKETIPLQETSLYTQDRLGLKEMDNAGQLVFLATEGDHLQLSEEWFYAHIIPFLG
Kind of data set: Inhibition of ABC45 probe binding to PPT1 in human SW620 cells at 0.1 to 10 uM pretreated for 2 hrs followed by ABC45 probe addition and measured after 30 mins by rhodamine-azide reporter tagged based SDS-PAGE fluorescence analysis. The essentials: (§2)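 SW620 cells were treated in situ with compound at the stated concentrations for 2 h at 37 °C. Soluble and membrane proteomes were then labeled with the PPT1-directed probe ABC45 or FP-Rh. Competition was read by SDS-PAGE and in-gel fluorescence scanning.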

The target of data set [6] is T1, Palmitoleoyl-protein carboxylesterase NOTUM. Kind of data set: Inhibition of rhodamine-tagged FP probe binding to NOTUM in human SW620 cells conditioned media pretreated for 30 mins followed by rhodamine-tagged FP probe addition and measured after 30 mins by SDS-PAGE fluorescence analysis.
The target is the same in data set [7]. Kind of data set: Inhibition of rhodamine-tagged FP probe binding to NOTUM in human SW620 cells conditioned media at 0.1 to 3 uM pretreated for 30 mins followed by rhodamine-tagged FP probe addition and measured after 30 mins by SDS-PAGE fluorescence analysis. As to conditions: 0.5 h.
Data set [8] concerns the target T2, Monoacylglycerol lipase ABHD6 (Homo sapiens). Kind of data set: Inhibition of rhodamine-tagged FP probe binding to ABHD6 in human SW620 cells at 0.1 to 10 uM pretreated for 2 hrs followed by rhodamine-tagged FP probe addition and measured after 30 mins by SDS-PAGE fluorescence analysis. The essentials: as §2
Data set [9] deals with T1, Palmitoleoyl-protein carboxylesterase NOTUM. Put plainly: Inhibition of rhodamine-tagged FP probe binding to recombinant human C-terminal FLAG-tagged NOTUM expressed in HEK293T cells pretreated for 30 mins followed by rhodamine-tagged FP probe addition and measured after 30 mins by SDS-PAGE fluorescence analysis.
Data set [10] shares this target. Kind of data set: Inhibition of NOTUM in human SW620 cells conditioned medium assessed as preservation of Wnt3A activity pretreated for 1 hr followed by Wnt3A producing L-cell addition for 2 hrs and subsequent […]-STF cell addition and measured after 24 hrs by luciferase reporter gene assay. Background: A reporter such as luciferase makes a cellular process visible.

For data set [11] the target is unchanged. Put plainly: Inhibition of NOTUM in human SW620 cells conditioned medium at 10 uM after 1 hr by FP-biotin probe based LC-MS analysis relative to control. In a few lines: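 SW620 conditioned medium was treated with compound (0.5 or 10 μM) or DMSO for 1 h at 37 °C. Peptides were labeled with light (compound) or heavy (DMSO) formaldehyde, combined and analyzed by MS. Values are light/heavy median peptide ratios from two independent experiments, ±SEM.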

Data set [12] concerns the target T2, Monoacylglycerol lipase ABHD6 (Homo sapiens). Put plainly: Inhibition of ABHD6 in human SW620 cells at 10 uM after 2 hrs by FP-biotin probe based LC-MS analysis.

Activity calls are given as the source filed them. The calls are words filed in the database; no cut-off is given here.

On to `C#CCN1CCN(C(=O)ON2C(=O)C3CN(Cc4ccc(Cl)cc4)CCN3C2=O)c2ccccc21` (centres undefined), for which the “inhibition (INH)” value in data set [1] and in [2] was “Active” in each case. The inhibition entry in data set [3] and in data set [4] was “inactive” in each case.

As to `O=C1C2CN(Cc3ccc(Cl)cc3)CCN2C(=O)N1OC(=O)N1CCOc2ccccc21` (centres undefined), in data set [5], the inhibition result is “inactive”.

Consider `COc1ccc(N2CCN(C(=O)ON3C(=O)C4CN(Cc5ccccc5Cl)CCN4C3=O)CC2)cc1` (centres undefined), for which the IC50 in data set [6] was determined as 0.2 µM. Besides, the “inhibition (INH)” value in data set [7] is listed as “Active”.

Turning to `COc1ccc(N2CCN(C(=O)ON3C(=O)C4CN(Cc5ccc(Cl)cc5)CCN4C3=O)CC2)cc1` (centres undefined), the IC50 in data set [6] came to 0.29 µM. The “inhibition (INH)” value in [7] is reported as “Active”. Besides, the inhibition result in data set [8] and in [5] was “Active” each time.

As to `COc1ccc(N2CCN(C(=O)ON3C(=O)C4CN(Cc5cccc(Cl)c5)CCN4C3=O)CC2)cc1` (centres undefined), the IC50 in data set [6] is more than 10 µM. The “inhibition (INH)” value in data set [7] was “Not Active”.

On to `O=C1C2CN(Cc3ccc(Oc4ccccc4)nc3)CCN2C(=O)N1OC(=O)N1CCOc2ccccc21` (centres undefined), for which the IC50 in data set [9] was determined as 1.51 µM. For the same compound, the inhibition entry in data set [5] was “inactive”.

Turning to `O=C(c1ccc(Cl)cc1)N1CCN2C(=O)N(OC(=O)N3CCOc4ccccc43)C(=O)C2C1` (centres undefined), the IC50 in data set [10] is more than 5 µM; in [6] it was more than 10 µM. The “inhibition (INH)” value in [11] is recorded as “Not Active”. Moreover, the inhibition result in [12] is “Active”.
